Each block holds one compound with its values, some of them ahead of it.
Columns and labels:
[1] = Drug level in human liver microsomes treated with 4-(1,1,1,3,3,3-Hexafluoro-2-methoxypropan-2-yl)-N-(6-(2-hydroxyethoxy)-5-(2-methoxyphenoxy)-2,2'-bipyrimidin-4-yl)benzenesulfonamide at 5 uM in presence of NADPH after 30 mins by LC-MS/MS analysis; type: ADME; details: 0.5 h
Outline: (§1)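 Substrate at 5 μM final in 100 mM potassium phosphate, pH 7.4, incubated with human liver microsomes or baculovirus-expressed recombinant CYP3A4, 2D6 or 2C9. Reaction started with 1 mM NADPH and run 0, 15 and 30 min at 37 °C. Stopped with ice-cold acetonitrile containing labetalol internal standard, then centrifuged. Supernatant analysed by LC-MS/MS on a C18 column at 40 °C. Blank was enzyme without substrate.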

[2] = target: T1, Cytochrome P450 3A4 (Homo sapiens, UniProt P08684); experiment: Drug level assessed as human recombinant CYP3A4-mediated compound formation treated with 4-(1,1,1,3,3,3-Hexafluoro-2-methoxypropan-2-yl)-N-(6-(2-hydroxyethoxy)-5-(2-methoxyphenoxy)-2,2'-bipyrimidin-4-yl)benzenesulfonamide at 5 uM in presence of NADPH after 30 mins by LC-MS/MS analysis; type: ADME; details: recombinant enzyme, 0.5 h; outline: as §1
T1 sequence (P08684 whole entry): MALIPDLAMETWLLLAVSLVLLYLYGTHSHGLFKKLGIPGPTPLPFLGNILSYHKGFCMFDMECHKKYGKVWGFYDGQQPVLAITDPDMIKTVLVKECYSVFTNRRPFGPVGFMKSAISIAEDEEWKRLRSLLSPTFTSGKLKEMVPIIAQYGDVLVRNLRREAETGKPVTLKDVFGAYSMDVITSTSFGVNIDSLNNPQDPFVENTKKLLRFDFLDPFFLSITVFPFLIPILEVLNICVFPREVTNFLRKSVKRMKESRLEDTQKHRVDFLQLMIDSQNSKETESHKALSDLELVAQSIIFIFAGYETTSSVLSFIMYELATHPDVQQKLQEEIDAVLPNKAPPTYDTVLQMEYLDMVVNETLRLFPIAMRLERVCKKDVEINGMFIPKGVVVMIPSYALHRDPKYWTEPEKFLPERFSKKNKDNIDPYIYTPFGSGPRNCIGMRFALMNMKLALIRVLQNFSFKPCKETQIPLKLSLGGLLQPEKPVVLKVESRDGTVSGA

[3] = Retention time of the compound; type: physicochemical
[4] = Drug level in human liver microsomes treated with 4-(1,1,1,2,3,3,3-Heptafluoropropan-2-yl)-N-(6-(2-hydroxyethoxy)-5-(2-methoxyphenoxy)-2,2'-bipyrimidin-4-yl)benzenesulfonamide at 5 uM in presence of NADPH after 30 mins by LC-MS/MS analysis; type: ADME; details: 0.5 h; outline: as §1
[5] = target: T1, Cytochrome P450 3A4; experiment: Drug level assessed as human recombinant CYP3A4-mediated compound formation treated with 4-(1,1,1,2,3,3,3-Heptafluoropropan-2-yl)-N-(6-(2-hydroxyethoxy)-5-(2-methoxyphenoxy)-2,2'-bipyrimidin-4-yl)benzenesulfonamide at 5 uM in presence of NADPH after 30 mins by LC-MS/MS analysis; type: ADME; details: recombinant enzyme, 0.5 h; outline: as §1
[6] = target: T1, Cytochrome P450 3A4; experiment: Drug level assessed as human recombinant CYP3A4-mediated compound formation treated with bosentan at 5 uM in presence of NADPH after 30 mins by LC-MS/MS analysis; type: ADME; details: recombinant enzyme, 0.5 h; outline: as §1
[7] = Drug level in human liver microsomes treated with bosentan at 5 uM in presence of NADPH after 30 mins by LC-MS/MS analysis; type: ADME; details: 0.5 h; outline: as §1
[8] = Metabolic stability in human liver microsomes assessed as parent compound remaining at 5 uM in presence of NADPH after 30 mins by LC-MS/MS analysis; type: ADME; details: read-out: Stability
Outline: (§2)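 Pooled human liver microsomes in 100 mM potassium phosphate, pH 7.4, with test compound at 5 μM final. Reaction started with 1 mM NADPH (final) and run at 37 °C in a shaking water bath for 0, 15 and 30 min. Stopped with an equal volume of ice-cold acetonitrile containing 0.6 μM labetalol as internal standard. Protein was spun out and the supernatant analysed by LC-MS/MS. Blank had no compound.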

[9] = target: T1, Cytochrome P450 3A4; experiment: Drug metabolism assessed as human recombinant CYP3A4-mediated metabolite formation by measuring parent compound remaining at 5 uM in presence of NADPH after 30 mins by LC-MS/MS analysis; type: ADME; details: recombinant enzyme, 0.5 h; outline: as §1
[10] = target: T2, Cytochrome P450 2C9 (Homo sapiens, UniProt P11712); experiment: Drug metabolism assessed as human recombinant CYP2C9-mediated metabolite formation by measuring parent compound remaining at 5 uM in presence of NADPH after 30 mins by LC-MS/MS analysis; type: ADME; details: recombinant enzyme, 0.5 h; outline: as §1
T2 sequence (P11712 whole entry): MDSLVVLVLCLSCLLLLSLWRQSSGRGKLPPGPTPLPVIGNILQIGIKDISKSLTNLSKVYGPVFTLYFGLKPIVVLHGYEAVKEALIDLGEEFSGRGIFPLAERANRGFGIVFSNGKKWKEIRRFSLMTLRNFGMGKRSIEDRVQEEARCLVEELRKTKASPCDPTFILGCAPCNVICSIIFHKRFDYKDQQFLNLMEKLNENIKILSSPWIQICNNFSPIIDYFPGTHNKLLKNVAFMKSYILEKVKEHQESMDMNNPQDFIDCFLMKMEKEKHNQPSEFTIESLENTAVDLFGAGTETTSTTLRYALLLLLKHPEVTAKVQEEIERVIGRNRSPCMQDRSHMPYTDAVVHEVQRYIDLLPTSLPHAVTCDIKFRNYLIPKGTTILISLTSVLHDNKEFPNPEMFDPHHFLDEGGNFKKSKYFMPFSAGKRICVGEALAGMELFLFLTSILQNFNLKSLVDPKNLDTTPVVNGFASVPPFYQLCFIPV

[11] = Drug metabolism in human liver microsomes assessed as formation of N-(6-ethoxy-5-(2-methoxyphenoxy)-2,2'-bipyrimidin-4-yl)-4-(1-hydroxy-2-methylpropan-2-yl)benzenesulfonamide at 5 uM in presence of NADPH after 30 mins by LC-MS/MS analysissss; type: ADME; details: 0.5 h; outline: as §2
[12] = target: T1, Cytochrome P450 3A4; experiment: Drug metabolism assessed as human recombinant CYP3A4-mediated formation of N-(6-ethoxy-5-(2-methoxyphenoxy)-2,2'-bipyrimidin-4-yl)-4-(1-hydroxy-2-methylpropan-2-yl)benzenesulfonamide at 5 uM in presence of NADPH after 30 mins by LC-MS/MS analysissss; type: ADME; details: recombinant enzyme, 0.5 h; outline: as §1
[13] = target: T2, Cytochrome P450 2C9; experiment: Drug metabolism assessed as human recombinant CYP2C9-mediated formation of N-(6-ethoxy-5-(2-methoxyphenoxy)-2,2'-bipyrimidin-4-yl)-4-(1-hydroxy-2-methylpropan-2-yl)benzenesulfonamide at 5 uM in presence of NADPH after 30 mins by LC-MS/MS analysissss; type: ADME; details: recombinant enzyme, 0.5 h; outline: as §1
[14] = target: Cytochrome P450 2D6 (Homo sapiens, UniProt P10635); experiment: Drug metabolism assessed as human recombinant CYP2D6-mediated metabolite formation by measuring parent compound remaining at 5 uM in presence of NADPH after 30 mins by LC-MS/MS analysis; type: ADME; details: recombinant enzyme, 0.5 h; outline: as §1
Cytochrome P450 2D6, sequence (P10635 whole entry): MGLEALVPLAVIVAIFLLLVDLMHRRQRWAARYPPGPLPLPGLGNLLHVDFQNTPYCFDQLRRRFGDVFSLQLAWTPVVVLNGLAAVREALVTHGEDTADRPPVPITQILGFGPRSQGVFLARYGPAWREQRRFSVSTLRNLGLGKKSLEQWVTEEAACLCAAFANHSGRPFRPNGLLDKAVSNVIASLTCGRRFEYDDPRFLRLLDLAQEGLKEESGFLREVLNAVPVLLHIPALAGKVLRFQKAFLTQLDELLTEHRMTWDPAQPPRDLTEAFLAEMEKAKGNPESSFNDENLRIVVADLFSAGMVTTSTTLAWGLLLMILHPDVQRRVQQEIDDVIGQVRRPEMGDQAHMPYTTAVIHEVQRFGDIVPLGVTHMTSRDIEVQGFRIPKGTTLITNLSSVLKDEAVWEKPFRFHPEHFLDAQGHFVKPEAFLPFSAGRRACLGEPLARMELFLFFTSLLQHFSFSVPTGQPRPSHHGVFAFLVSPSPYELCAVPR

Drug metabolism [1]: Metabolite_Detected
Drug metabolism [2]: Metabolite_Detected
Retention_time [3]: 5.14 min
Compound: COC(c1ccc(S(=O)(=O)Nc2nc(-c3ncccn3)nc(OCCO)c2Oc2ccccc2O)cc1)(C(F)(F)F)C(F)(F)F

Drug metabolism [4]: Metabolite_Detected
Drug metabolism [5]: Metabolite_Detected
Retention_time [3]: 5.27 min
Compound: O=S(=O)(Nc1nc(-c2ncccn2)nc(OCCO)c1Oc1ccccc1O)c1ccc(C(F)(C(F)(F)F)C(F)(F)F)cc1

Drug metabolism [6]: Metabolite_Detected
Drug metabolism [7]: Metabolite_Detected
Retention_time [3]: 4.73 min
Compound: CC(C)(C)c1ccc(S(=O)(=O)Nc2nc(-c3ncccn3)nc(OCCO)c2Oc2ccccc2O)cc1

remaining at 0.5 h, 5 µM [8]: 68.5%
Stability [9]: 15%
Stability [10]: 99%
Drug metabolism [11]: Metabolite_Detected
Drug metabolism [12]: Metabolite_Detected
Drug metabolism [13]: Metabolite_Detected
Retention_time [3]: 5.96 min
Stability [14]: > 99%
Compound: CCOc1nc(-c2ncccn2)nc(NS(=O)(=O)c2ccc(C(C)(C)C)cc2)c1Oc1ccccc1OC

From ChEMBL document CHEMBL3861962 (Eur J Med Chem, 2016)
